This is an account of results in paper PMC4586255 (DNA repair, 2010).

Residues, ends and D or L forms follow the SMILES beside them.

The target in one data set is PCNA (Homo sapiens, UniProt P12004). The data set is described as follows: Isothermal titration calorimetry of hEXO1 peptides with purified PCNA. In kind it is binding. The settings on record: ITC, 30 °C, pH 7.5; 18 μM PCNA, 200 μM p22; no dilution effects in pure buffer. In general terms: In ITC the heat of successive injections is recorded.
Sequence of PCNA (P12004 whole entry): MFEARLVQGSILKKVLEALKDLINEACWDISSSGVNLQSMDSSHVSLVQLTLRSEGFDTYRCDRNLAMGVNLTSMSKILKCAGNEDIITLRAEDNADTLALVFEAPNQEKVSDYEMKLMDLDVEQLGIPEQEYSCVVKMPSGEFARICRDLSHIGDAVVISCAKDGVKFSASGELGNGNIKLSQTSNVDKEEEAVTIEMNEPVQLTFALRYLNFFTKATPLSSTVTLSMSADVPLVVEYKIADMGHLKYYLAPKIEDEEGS
In the next data set the test system is hEXO1. The conditions noted are these: hEXO1-hMLH1 interaction, ref [15], cited from earlier work.
Data set [1] deals with PCNA replication foci in NIH3T3 cells. In kind it is cell-based, murine. The conditions noted are these: for foci formation and co-localization with PCNA during S-phase: 24–48 h. An outline of the steps:
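Murine NIH3T3 cells were kept in DMEM with 10% FBS and penicillin/streptomycin at 37 °C, 10% CO₂. Cells (2*10⁵ per glass-bottom dish) were seeded 24 h before ExGen500 co-transfection with 3 μg total plasmid (CFP-PCNA plus YFP fusion). Confocal imaging at 24–48 h. Co-transfected cells were counted and binned by pattern, e.g. "no foci" (diffuse CFP-PCNA, diffuse nuclear YFP).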

Data set [2] concerns PCNA replication foci in HCT116 cells. The data set is described as follows: Co-localization with PCNA in replication foci in HCT116 cells. The conditions noted are these: HCT116 cell line (hMLH1 deficient); Fig. S5. Type of data set: cell-based.
Setting [3] is: NIH3T3 cells co-transfected with CFP-PCNA.

For the molecule `CC[C@H](C)[C@H](NC(=O)[C@H](CCC(N)=O)NC(=O)[C@H](CC(C)C)NC(=O)CNC(=O)[C@@H]1CCCN1C(=O)[C@H](CCCCN)NC(=O)[C@@H](N)CC(N)=O)C(=O)N[C@@H](CCCCN)C(=O)N[C@@H](CC(C)C)C(=O)N[C@@H](CC(N)=O)C(=O)N[C@@H](CCC(=O)O)C(=O)N[C@@H](CC(C)C)C(=O)N[C@@H](Cc1c[nH]c2ccccc12)C(=O)N[C@@H](CCCCN)C(=O)N[C@@H](CC(N)=O)C(=O)N[C@@H](Cc1ccccc1)C(=O)NCC(=O)N[C@@H](Cc1ccccc1)C(=O)N[C@@H](CCCCN)C(=O)N[C@@H](CCCCN)C(=O)N[C@@H](CC(=O)O)C(=O)N[C@@H](CO)C(=O)O` [hEXO1 p22] (H-NKPGLQIKLNELWKNFGFKKDS-OH; N-terminus and C-terminus assumed), the “heat exchange of binding reaction with PCNA” value at PCNA was “exothermic heat exchange”.

For the molecule hEXO1-hMLH1: hEXO1-hMLH1 complex, the “exonuclease activity on heteroduplex substrate” value with hEXO1 (heteroduplex substrate) is “inhibits exonuclease activity on a heteroduplex substrate”. Besides, the “exonuclease activity on homoduplex substrate” value with hEXO1 (homoduplex substrate) is “did not inhibit exonuclease activity on a homoduplex substrate”.

Consider “hMSH6: fusion protein, CFP or YFP tagged MMR protein”, for which, in data set [1] (setting [3]), the “foci formation and co-localization with PCNA during S-phase” value was “form PCNA co-localizing foci throughout S-phase”.

Turning to human exonuclease 1 [YFP-hEXO1], in data set [2], the “co-localization with PCNA in replication foci” value was “co-localize with PCNA in replication foci in the HCT116 cell line”. Moreover, in data set [1] (CFP channel (CFP-PCNA) in cells co-expressing the hEXO1 protein, early S-phase foci, 50 co-transfected cells), the “Small foci (CFP-PCNA)” value is 28%. In addition, in data set [1] (CFP channel (CFP-PCNA) in cells co-expressing the hEXO1 protein, late S-phase foci, 50 co-transfected cells), the “Large foci (CFP-PCNA)” value was 12%. The “Mid Foci (CFP-PCNA)” value in data set [1] (CFP channel (CFP-PCNA) in cells co-expressing the hEXO1 protein, mid S-phase foci, 50 co-transfected cells) is recorded as 14%. For the same molecule, in data set [1] (setting [3]), the “cells showing diffuse nuclear staining” value was 40%; the “foci formation and co-localization with PCNA during S-phase” value is “co-localize in discrete nuclear foci”. Moreover, the sub-cellular localization result in data set [1] (NIH3T3 cells, confocal imaging) was “only rarely observed in the cytoplasm”.
